Laboratory results reported in ChEMBL document CHEMBL1146538, “Antioxidative glycosides from the leaves of Ligustrum robustum” (J Nat Prod, 2003).
The source made the active and inactive calls. The calls are words filed in the database; no cut-off is given here.

Tested on: not listed separately
Experiment: (§1) Antioxidant activity assessed as inhibition of AAPH-induced hemolysis in rat RBC after 3 hrs
Type: functional, cell-based
Conditions: erythrocyte
Procedure, shortened: (§2)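 Rat blood drawn from abdominal aorta; RBC separated by centrifugation (2500 rpm, 10 min), washed three times with five volumes PBS pH 7.4. 2 mL RBC suspension mixed with 2 mL PBS containing varying glycoside amounts, then 1 mL of 400 mM AAPH in PBS; shaken at 37 °C for 3 h. Diluted with 8 mL PBS, centrifuged, supernatant A540 read; % inhibition versus control.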
In the case of `C[C@@H]1O[C@@H](O[C@@H]2[C@@H](O)[C@H](OCCc3ccc(O)cc3)O[C@H](CO)[C@H]2OC(=O)/C=C/c2ccc(O)cc2)[C@H](O)[C@H](O)[C@H]1O` [OSMANTHUSIDE B], the IC50 is reported as 160 µM.
Work on `C[C@@H]1O[C@@H](O[C@@H]2[C@@H](O)[C@H](OCCc3ccc(O)c(O)c3)O[C@H](CO)[C@H]2OC(=O)/C=C/c2ccc(O)c(O)c2)[C@H](O)[C@H](O)[C@H]1O` [ACETOSIDE] yielded an IC50 of 28 µM.
Compound `O=c1cc(-c2ccc(O)cc2)oc2cc(O[C@@H]3O[C@H](CO)[C@@H](O)[C@H](O)[C@H]3O)cc(O)c12` [APIGETRIN] has an IC50 of 88.4 µM.
`C[C@@H]1O[C@@H](O[C@H]2[C@H](Oc3cc(O)c4c(=O)cc(-c5ccc(O)cc5)oc4c3)O[C@H](CO)[C@@H](O)[C@@H]2O)[C@H](O)[C@H](O)[C@H]1O` [RHOIFOLIN] showed an IC50 of 95.9 µM.
For `C[C@@H]1O[C@@H](O[C@@H]2[C@@H](O)[C@@H](O)[C@H](O[C@@H]3[C@@H](O)[C@H](OCCc4ccc(O)cc4)O[C@H](CO)[C@H]3O)O[C@H]2C)[C@H](O)[C@H](O)[C@H]1O` [LIGUROBUSTOSIDE M], the IC50 was 134 µM.
`C[C@@H]1O[C@@H](O[C@@H]2[C@@H](O)[C@H](OCCc3ccc(O)cc3)O[C@H](COC(=O)/C=C/c3ccc(O)cc3)[C@H]2O)[C@H](O)[C@H](O)[C@H]1O` [OSMANTHUSIDE B6] gave an IC50 of 91.7 µM.
For `C[C@@H]1O[C@@H](O[C@@H]2[C@@H](O)[C@@H](O)[C@H](O[C@@H]3[C@@H](O)[C@H](OCCc4ccc(O)c(O)c4)O[C@H](CO)[C@H]3OC(=O)/C=C/c3ccc(O)c(O)c3)O[C@H]2C)[C@H](O)[C@H](O)[C@H]1O` [LIGUPURPUROSIDE A], the IC50 was 26.3 µM.
Work on `C[C@@H]1O[C@@H](O[C@@H]2[C@@H](O)[C@@H](O)[C@H](O[C@@H]3[C@@H](O)[C@H](OCCc4ccc(O)cc4)O[C@H](CO)[C@H]3OC(=O)/C=C/c3ccc(O)c(O)c3)O[C@H]2C)[C@H](O)[C@H](O)[C@H]1O` [LIGUROBUSTOSIDE N] yielded an IC50 of 21.8 µM.
With `Cc1c(C)c2c(c(C)c1O)CCC(C)(C(=O)O)O2` (centres undefined) [TROLOX] the IC50 was 101 µM.
`C/C(=C\CO[C@@H]1O[C@H](CO)[C@@H](OC(=O)/C=C/c2ccc(O)cc2)[C@H](O[C@@H]2O[C@@H](C)[C@H](O)[C@@H](O)[C@H]2O)[C@H]1O)C/C=C\C(C)(C)O` [LIGUROBUSTOSIDE I] gave an IC50 of 340 µM.
Work on `C[C@@H]1O[C@@H](O[C@@H]2[C@@H](O)[C@@H](O)[C@H](O[C@@H]3[C@@H](O)[C@H](OCCc4ccc(O)cc4)O[C@H](CO)[C@H]3OC(=O)/C=C/c3ccc(O)cc3)O[C@H]2C)[C@H](O)[C@H](O)[C@H]1O` [LIGUPURPUROSIDE B] yielded an IC50 of 80.4 µM.

Tested on: Erythrocyte
Experiment: as §1
Type: functional, cell-based
Conditions: not given
Procedure, shortened: as §2
In the case of `CC(C)=CCC/C(C)=C/CO[C@@H]1O[C@H](CO)[C@@H](OC(=O)/C=C/c2ccc(O)cc2)[C@H](O[C@@H]2O[C@@H](C)[C@H](O)[C@@H](O)[C@H]2O)[C@H]1O`, the Activity is reported as “inactive”.
In the case of `CC(C)=CCC/C(C)=C/CO[C@@H]1O[C@H](COC(=O)/C=C/c2ccc(O)cc2)[C@@H](O)[C@H](O[C@@H]2O[C@@H](C)[C@H](O)[C@@H](O)[C@H]2O)[C@H]1O`, the Activity is reported as “inactive”.
In the case of `C=C(C)C(=O)CC/C(C)=C/CO[C@@H]1O[C@H](CO)[C@@H](OC(=O)/C=C/c2ccc(O)cc2)[C@H](O[C@@H]2O[C@@H](C)[C@H](O)[C@@H](O)[C@H]2O)[C@H]1O`, the Activity is reported as “inactive”.
